Published values collected from several papers.
Protocols differ between the studies behind these lines.
Target: Cytoplasmic tyrosine-protein kinase BMX (BMX, Homo sapiens, UniProt P51813)
Residues used in one study (P51813 1-675): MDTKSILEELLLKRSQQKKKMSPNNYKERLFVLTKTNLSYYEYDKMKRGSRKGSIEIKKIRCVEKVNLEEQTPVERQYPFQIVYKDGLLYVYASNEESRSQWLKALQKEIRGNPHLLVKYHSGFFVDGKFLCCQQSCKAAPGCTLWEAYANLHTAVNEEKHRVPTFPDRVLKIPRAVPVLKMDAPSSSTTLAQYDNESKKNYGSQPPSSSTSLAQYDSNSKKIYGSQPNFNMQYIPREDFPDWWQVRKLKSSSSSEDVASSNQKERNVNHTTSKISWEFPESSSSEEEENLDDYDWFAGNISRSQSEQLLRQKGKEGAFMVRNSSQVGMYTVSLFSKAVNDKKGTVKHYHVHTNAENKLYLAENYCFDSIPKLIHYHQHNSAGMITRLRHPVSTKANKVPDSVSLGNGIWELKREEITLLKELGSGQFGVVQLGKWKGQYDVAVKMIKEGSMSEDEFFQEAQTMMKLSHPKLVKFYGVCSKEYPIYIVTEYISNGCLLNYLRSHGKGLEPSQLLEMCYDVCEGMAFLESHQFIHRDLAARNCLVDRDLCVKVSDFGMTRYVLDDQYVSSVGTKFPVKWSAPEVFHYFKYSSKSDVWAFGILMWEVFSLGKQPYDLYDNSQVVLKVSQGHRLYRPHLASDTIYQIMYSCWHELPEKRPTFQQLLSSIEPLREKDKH

Compound	read-out	method	concentration	remaining binding [%]
C[C@@H](c1cccc(C#N)c1)n1cc(Cl)cc(C(N)=O)c1=N	cell-free assay	competition with immobilised ligand	1 µM	95
O=C(NCC1CCOCC1)c1n[nH]cc1NC(=O)c1c(F)cccc1F	binding	competition with immobilised ligand	1 µM	100
C[C@@H](c1ccc(-n2cnc3c(N)ncnc32)cc1)N1CCc2nn(C)c(Cc3ccccc3)c2C1=O	binding	competition with immobilised ligand	0.1 µM	52
O=C(c1ccc(Nc2ncc(Cl)c(-c3ccc(Cl)s3)n2)cc1)N1CCC(N2CCCC2)CC1	binding	competition with immobilised ligand	1 µM	79
CCC(=N\O)/C(C)=C/c1ccc(F)cc1	cell-free assay	competition with immobilised ligand	1 µM	83
CN(CCCC(F)(F)F)c1nccc(-c2cnn3ncccc23)n1	binding	–	1 µM	83
COc1ccc2cc(OCC3(C(=O)O)CN(C(=O)c4ccc(F)cc4)C3)ccc2c1	cell-free assay	competition with immobilised ligand	1 µM	87
Cc1cnn2ncc(-c3ccnc(N(C)C)n3)c2c1	binding	–	1 µM	96
COc1ncc2cc3ccccc3nc2c1C#N	cell-free assay	competition with immobilised ligand	5 µM	99
CNC(=O)[C@@H]1CC[C@@H](n2c(-c3ccc4cnccc4c3)nc3ccc(C(=O)NCc4cccc(C(N)=O)c4)cc32)C1	binding	competition with immobilised ligand	1 µM	100
CN(c1nccc(-c2cnn3ncccc23)n1)C1CC1	binding	–	1 µM	82
CC(=O)c1c(NS(C)(=O)=O)c2cc(-c3ccc(Cl)cc3)c(-c3ccc(Cl)cc3Cl)nc2n(C)c1=O	cell-free assay	competition with immobilised ligand	1 µM	100
CC1CCCN1c1nccc(-c2cnn3ncccc23)n1 (stereo not drawn)	binding	–	1 µM	94
CO[C@@H](C)c1c(Nc2ccc([C@H](N(C)C(=O)C3CCS(=O)(=O)CC3)C(F)(F)F)cc2)cnc2cc(Cl)nn12	cell-free assay	competition with immobilised ligand	1 µM	99
C[C@H]1CCN(c2nccc(-c3cnn4ncccc34)n2)C1	binding	–	1 µM	84
CCN1CCN(Cc2ccc(C(=O)Nc3ccc(C)c(Oc4ccc5c(c4)CC(=O)N5)c3)cc2C(F)(F)F)CC1	binding	competition with immobilised ligand	1 µM	88
COc1cnc(Nc2cccc(S(N)(=O)=O)c2)nc1N1CCN(c2ccccc2)C(=O)C1	binding	competition with immobilised ligand	1 µM	100
O=C(c1ccc(Nc2nccc(-c3cc4ccccc4s3)n2)cc1)N1CCC(N2CCCC2)CC1	binding	competition with immobilised ligand	1 µM	91
CN(C)c1nccc(-c2cnn3ncccc23)n1	binding	–	1 µM	87
O=C(O)[C@H]1[C@H](Cn2nnc3ccccc3c2=O)CC[C@@H]1C(=O)c1ccc(OCCC2CCOCC2)cc1	cell-free assay	competition with immobilised ligand	1 µM	92
O=C(c1ccc(Nc2ncc(Cl)c(-c3cc4ccccc4s3)n2)cc1)N1CCC(N2CCCC2)CC1	binding	competition with immobilised ligand	1 µM	75
